Structures can show the parent of a compound that is named as a salt.

This is an account of results in publication PMC11022046 (iScience, 2024).

The test system of data set [1] is H1299 lung cancer cells. Description: SRB proliferation assay. The format is cell-based. The note with it: Homo sapiens, NCI-H1299, 72 h, read-out: SRB IC50. In short, it runs like this: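 H1299 cells (RPMI/10% FBS) seeded the day before, then given serial half dilutions from 20 μM down to 0.078 μM for 72 h. Fixed in cold 10% TCA for 1 h and stained 15 min with 0.4% SRB. Washed with water and 1% acetic acid, dye dissolved in 10 mM Tris pH 10.5, OD read at 560 nm. Normalized to DMSO; IC₅₀ with 95% CI by nonlinear regression. Three biological × three technical replicates.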

The subject of data set [2] is H1299 lung cancer cells. Description: WST-8 proliferation assay. The format is cell-based. The note with it: Homo sapiens, NCI-H1299, 72 h, read-out: WST IC50. In short, it runs like this: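 H1299 cells (RPMI/10% FBS) seeded the day before, then given serial half dilutions from 20 μM down to 0.078 μM for 72 h. WST-8 reagent added to the medium at 1:10, 2 h at 37°C, OD read at 450 nm; both adherent and non-adherent cells counted. Normalized to DMSO; IC₅₀ with 95% CI by nonlinear regression. Three biological × three technical replicates.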
(Formazan colour is commonly taken as a measure of viable cells.)

Data set [3] can be described thus: Caco-2 permeability assay. The format is in vitro ADME. The conditions noted are these: human. In short, it runs like this: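 Caco-2 monolayers grown to confluence on transwells, with integrity checked by TEER. Test compound (5 μM) added to the apical or the basolateral side to give transport direction. After 2 h, donor and receiver samples quantified by LC-MS/MS. Lucifer Yellow used to check leakage. Propranolol (high absorption) and digoxin (high efflux) served as controls.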
A general note: Caco-2 monolayers are a common model of the intestinal barrier.

Data set [4] is described as follows: In vivo pharmacokinetics, single IP dose. The arrangement: species or system BALB/c mice. In short, it runs like this:
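Female BALB/c mice (8–14 weeks) given 5 mg/kg by single IP injection in 1% DMSO/99% water. Plasma sampled at 0.25, 0.5, 1, 2, 4, 6, 8 and 24 h. Compound quantified by LC-MS/MS with calibration standards and QC samples. Terminal elimination half-life and maximum concentration derived; n = 3 mice per treatment.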

Data set [5] deals with H1299 cells. Put plainly: TMRM flow cytometry with oligomycin. The class given is cell-based, human. The note with it: H1299, 1 μM, 48 h, + 1 μM oligomycin, mean of three replicates. The essentials:
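H1299 cells (1.75 × 10⁵ per 10 cm plate) exposed 48 h to 1 μM or to DMSO. Attached and floating cells pooled and stained with 2 nM TMRM in phenol-red-free RPMI with 2% dialyzed FBS for 30 min at 37°C. Oligomycin (1 μM) added during the TMRM incubation, then flow cytometry. Three biological replicates.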

In data set [6] the test system is H1299 cells. Put plainly: 3D spheroid invasion assay. The class given is cell-based, human. The conditions noted are these: H1299 spheroids in basement membrane matrix, 2 μM, 48 h. The essentials:
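H1299 spheroids formed over 3 days from 3 × 10³ cells/well in low-attachment wells. Embedded in Matrigel containing 0.5, 1 or 2 μM compound, with compound also in the medium, and incubated 48 h. Imaged at Day 0 and Day 2 with a 4× objective; perimeter outlined. Invasion area = Day 2 area minus Day 0 area. At least four spheroids per treatment in each of three biological replicates.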

The test system of data set [7] is H1299 cells. Description: Extracellular lactate assay. The class given is cell-based, human. The conditions noted are these: H1299, 1 and 2 μM, 48 h. The essentials: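 H1299 seeded at 3.75 × 10⁴ or 7.5 × 10⁴ cells/well, then treated 48 h with 1 or 2 μM or with DMSO. Medium passed through a 3K cutoff filter at 14,000 × g, 15 min, 4°C. Lactate measured with a WST-based kit on medium diluted 1:20, in triplicate, against a standard curve. Values normalized to cell count and DMSO; three biological replicates.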

For data set [8], the system named is H1299 cells. Description: Mitochondrial structure by electron microscopy. The format is cell-based, human. The conditions noted are these: H1299, 48 h, 1 or 2 μM. In short, it runs like this:
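H1299 cells (1.75 × 10⁵ per 10 cm plate) exposed 48 h to 1 or 2 μM or to DMSO, then scraped and pelleted. Pellets fixed 4 h at room temperature in 2.0% paraformaldehyde/2.5% glutaraldehyde in 0.1 M cacodylate, pH 7.2. Post-fixed in 1.0% osmium tetroxide for 1 h; en bloc 2% aqueous uranyl acetate, 20 min, 60°C. Three biological replicates.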

[9] abbreviates: female, BALB/c, mouse, plasma, ip, 5 mg/kg.

One may read the IC50 as the point on the concentration scale where inhibition reaches its midpoint. The efflux ratio is a quotient of directional permeabilities that is used to spot active efflux. In general, Cmax refers to the maximum level reached in the sampled fluid or tissue. In general, half-life refers to the time needed for the level to fall by half in the phase considered. Lower therefore signals rapid decline. For the molecule `CCCCC(CC)CNC(=N)NC(=N)NCCCCCCNC(=N)NC(=N)NCC(CC)CCCC` (stereo not shown) [Alexidine, Alexidine dihydrochloride], the IC50 in the data set on H1299 lung cancer cells [1] was found to be 1000 nM; with H1299 lung cancer cells [2], 2500 nM. The efflux ratio at 2 h, 5 μM in data set [3] was more than 5.37. Further, in data set [4] (setting [9]), the Cmax worked out at 268 ng/mL. In data set [4] (setting [9]), this molecule had a half-life of 9.5 h. The tolerability in mice result in data set [4] (mice, IP) is reported as “tolerated in mice”. Moreover, the “percentage of cells unable to hyperpolarize with oligomycin (TMRM-low population)” value with H1299 cells [5] is listed as 18.1%. Besides, the “invasive area, % of the control” value in the data set on H1299 cells [6] stood at 36.8%. Also, in the data set on H1299 cells [7], the “effect on extracellular lactate” value was “increased lactate concentration”. In addition, the “effect on mitochondrial structure” value in the data set with H1299 cells [8] is reported as “disrupted mitochondrial structure”.
